The list is not random: actives were taken first. Their share in the collection is about 3.6%.
pPAFAH FP inh: pPAFAH (human) enzyme inhibition | Q13093 | recombinant pPAFAH, FP-rhodamine probe fluorescence polarization | inhibition, % at 3.39 µM | hit rate 1.5% among 330,000;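 active means inhibition above the mean inhibition across the screen plus 3 SD, cut at about 25% in these data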;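 further: inhibitors block binding of the rhodamine activity-based probe so polarization drops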
Target sequence (Q13093 whole entry, looked up): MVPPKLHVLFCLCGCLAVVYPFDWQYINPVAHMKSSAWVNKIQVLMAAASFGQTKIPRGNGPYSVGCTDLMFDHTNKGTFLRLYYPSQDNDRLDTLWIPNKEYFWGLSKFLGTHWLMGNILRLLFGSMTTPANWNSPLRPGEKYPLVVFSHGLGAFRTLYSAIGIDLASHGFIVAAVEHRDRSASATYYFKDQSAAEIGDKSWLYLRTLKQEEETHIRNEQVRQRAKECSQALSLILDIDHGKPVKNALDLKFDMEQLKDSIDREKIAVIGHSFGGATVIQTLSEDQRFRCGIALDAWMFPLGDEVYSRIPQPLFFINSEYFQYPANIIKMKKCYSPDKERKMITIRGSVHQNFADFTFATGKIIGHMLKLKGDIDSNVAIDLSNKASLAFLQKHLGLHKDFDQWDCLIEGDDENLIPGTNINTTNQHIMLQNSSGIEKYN
VIM-2 inhibitor: blocks Pseudomonas aeruginosa VIM-2 metallo-beta-lactamase; AID 1527; hit rate 0.89% among 290,000; inhibition, % at 5.6 µM; purified VIM-2, nitrocefin hydrolysis, epi-absorbance fluorescence;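 active means inhibition above the mean of all tested compounds plus 3 SD, cutoff set per screening run, cut at about 7.5% in these data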;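 further: red hydrolysis product quenches plate fluorescence so inhibitors raise well fluorescence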
PAFAH1B2 FP inh: inhibitors of human PAFAH1B2 | hit rate 1.2% among 340,000 | inhibition, % at 3.39 µM | recombinant PAFAH1B2, FP-rhodamine activity probe, fluorescence polarization;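 active means inhibition above the mean of all tested compounds plus 3 SD, cut at about 24% in these data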
PAFAH2 FP inh: inhibitors of human PAFAH2; Q99487; recombinant PAFAH2, FP-rhodamine activity probe, fluorescence polarization; inhibition, % at 3.39 µM; hit rate 0.99% among 340,000; AID 492956;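 active means inhibition above the mean over all tested compounds plus 3 SD, cut at about 30% in these data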;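 further: inhibitors block probe labeling of enzyme so polarization drops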
PAFAH1B3 inh: blocks human PAF acetylhydrolase 1B catalytic subunit 3. recombinant PAFAH1B3, FP-rhodamine probe, fluorescence polarization. inhibition, % at 3.39 µM. hit rate 0.28% among 340,000;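 active means inhibition above the screen-wide average of all tested compounds plus 3 SD, cut at about 25% in these data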
Target sequence (Q15102 whole entry, looked up): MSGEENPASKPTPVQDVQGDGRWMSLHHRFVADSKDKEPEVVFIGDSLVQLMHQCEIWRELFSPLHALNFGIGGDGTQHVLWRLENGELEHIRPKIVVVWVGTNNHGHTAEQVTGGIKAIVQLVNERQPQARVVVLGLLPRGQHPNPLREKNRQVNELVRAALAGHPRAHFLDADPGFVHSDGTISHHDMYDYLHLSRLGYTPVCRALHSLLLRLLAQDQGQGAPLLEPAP
IMP-1 inh: blocks Pseudomonas aeruginosa IMP-1 metallo-beta-lactamase | purified IMP-1, nitrocefin hydrolysis, epi-absorbance fluorescence | inhibition, % at 5.6 µM | hit rate 0.45% among 290,000 | AID 1556;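 active means inhibition above the mean plus 3 SD of all compounds in the same screening run, cut at about 4.5% in these data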
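System: purified recombinant IMP-1 beta-lactamase. Medium: Zinc- and detergent-supplemented HEPES buffer, pH 7.1. Compound: one 5.6 µM dose […]. Schedule: 15 min preincubation plus 25 min reaction at 25 °C. Technique: Epi-absorbance fluorescence, 480 nm excitation, 530 nm emission.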
PAFAH2 confirm: PAFAH2 (human) inhibition, confirmed. shares compounds with PAFAH2 FP inh. recombinant PAFAH2, FP-rhodamine activity probe, fluorescence polarization. inhibition, % at 3.39 µM. hit rate 65% among 2,300;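 active means mean inhibition over three repeats above a set limit taken from the earlier primary screen, cut at about 30% in these data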;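 further: inhibitor blocks binding of rhodamine activity probe so polarization falls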
PAFAH1B3 conf FP: confirmation of human PAFAH1B3 inhibitors; shares compounds with PAFAH1B3 inh; recombinant PAFAH1B3, FP-Rh activity-based probe, fluorescence polarization; inhibition, % at 3.39 µM; hit rate 30% among 390;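 active means average inhibition over triplicate runs above the hit cutoff set in the earlier primary screen, cut at about 25% in these data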
Hits are given with their value; . = inactive; / = no result given.

SMILES	pPAFAH FP inh	VIM-2 inhibitor	PAFAH1B2 FP inh	PAFAH2 FP inh	PAFAH1B3 inh	IMP-1 inh	PAFAH2 confirm	others
COc1ccc(/C=C2/C(=O)N(Cc3ccco3)C(=O)N(C(C)C)C2=O)cc1	.	.	.	30.0	.	.	.
COC(=O)c1nc(-c2ccc3c(n2)C(=O)C(N)=C(OC)C3=O)c(N)c(-c2ccc(OC)c(OC)c2O)c1C	.	.	.	.	70.3	.	/	PAFAH1B3 conf FP=66.8
COc1ccc(-n2c(-c3ccc(C)cc3)nc3ccccc3c2=O)cc1	.	.	.	.	.	.	/
CC=C(CC)C1(CC)C(=O)NC(=S)NC1=O	/	/	.	.	.	/	/
COc1ccc(CN2C(=O)NC(=O)/C(=C\c3ccco3)C2=O)cc1	.	.	.	.	.	.	/
CCCNC(=O)N1[C@H]2CC[C@@H]1C(C(=O)OC)=C(c1ccc3ccccc3c1)C2	.	/	.	.	.	/	/
O=C(c1cc2c(s1)-c1ccccc1OC2)N1CCC2(CC1)OCCO2	.	.	.	30.6	.	.	.
CC1=C(N2CC2)C(=O)C(CO)=C(N2CC2)C1=O	/	/	.	.	.	/	/
CCN(CC)c1ccc(/C=C2/C(=O)NC(=O)N(Cc3ccco3)C2=O)cc1	.	.	.	.	.	.	/
CN(C)[C@@H]1C(=O)C(C(N)=O)=C(O)[C@@]2(O)C(=O)C3=C(O)c4c(O)cccc4[C@@](C)(O)C3C[C@@H]12 (some centres not stated)	31.9	/	.	.	29.7	/	/	PAFAH1B3 conf FP=.
O=C(CNS(=O)(=O)c1ccc(Br)s1)N1CCC2(CC1)OCCO2	.	.	.	35.7	.	.	.
CC(C)[C@H]1C(=O)N2CCC[C@H]2[C@]2(O)O[C@](NC(=O)[C@@H]3C=C4c5cccc6[nH]cc(c56)C[C@H]4N(C)C3)(C(C)C)C(=O)N12	.	.	.	.	31.5	.	/	PAFAH1B3 conf FP=.
c1ccc(-c2nnc(C3CC(c4cccnc4)=NO3)o2)cc1 (configuration not stated)	.	/	.	.	.	/	/
Cc1ccc(/C=C2\C(=O)NC(=O)N(CC3CCCO3)C2=O)s1 (configuration not stated)	.	.	.	33.2	.	.	.
O=C(CN1CC(c2ccccc2)CC1=O)Nc1ccccc1 (configuration not stated)	.	.	.	43.7	.	.	.
CCCCn1c(N)c(C(=O)OCCOC)c2nc3ccccc3nc21	.	.	/	/	/	.	/
CC(=O)Nc1ccc(C(c2c(O)c3ccccc3oc2=O)c2c(C)n(C)n(-c3ccccc3)c2=O)cc1 (configuration not stated)	.	.	.	.	.	.	/
COc1ccccc1N1CCN(CCc2ccccc2)CC1	.	.	.	.	.	.	/
O=C(COC(=O)c1ccc(O)cc1)Nc1ccc(Cl)cc1C(=O)c1ccccc1	.	.	.	63.3	.	.	60.8
Cc1cc(C)cc(N2C(=O)NC(=O)/C(=C\c3cccn3-c3ccccc3)C2=O)c1	.	.	.	46.1	.	.	33.8
Cn1cc(C(=O)OCC(=O)NC2CCCC2)c2ccccc21	.	/	.	58.7	.	/	37.0
O=C1NC(=S)N(c2ccccc2)C(=O)/C1=C/c1ccco1	.	.	.	30.0	.	.	58.8
COC1=CC(=O)OC(CCc2ccc3c(c2)OCO3)C1 (configuration not stated)	/	/	.	.	.	/	/
COc1ccc(-c2nc3ccccc3c(=O)o2)cc1	.	.	.	78.1	.	.	70.8
Cc1cc(C)c2c(ccc3cccc[n+]32)c1	.	/	/	/	/	/	/
SMILES	pPAFAH FP inh	VIM-2 inhibitor	PAFAH1B2 FP inh	PAFAH2 FP inh	PAFAH1B3 inh	IMP-1 inh	PAFAH2 confirm	others
Cc1cccc(NC(=O)COC(=O)c2cc(C)n(C3CC3)c2C)c1	.	/	.	40.1	.	/	.
CC(=O)Nc1ccc(C(=O)OCC(=O)Nc2ccc(Cl)cc2C(=O)c2ccccc2)cc1	.	.	.	68.6	.	.	73.0
CC1CN(C(=O)CCC(=O)N2CCC3(CC2)OCCO3)c2cc(Cl)ccc2O1 (configuration not stated)	.	.	.	.	.	.	/
CCCNC(=O)c1c(N)n(CC2CCCO2)c2nc3ccccc3nc12 (configuration not stated)	.	.	.	.	26.7	.	/	PAFAH1B3 conf FP=.
Cc1c(C(c2ccc(Br)cc2)c2c(O)c3ccccc3oc2=O)c(=O)n(-c2ccccc2)n1C (configuration not stated)	.	.	.	.	.	.	/
COC(=O)C1=C(c2cccc(C#N)c2)C[C@@H]2CC[C@H]1N2C(=O)NC1Cc2ccccc2C1	.	/	.	.	.	/	/
Cc1c(C(c2ccc(Cl)cc2Cl)c2c(O)c3ccccc3oc2=O)c(=O)n(-c2ccccc2)n1C (configuration not stated)	.	.	.	39.0	.	.	33.1
CC1=CC2OC3CC4OC(=O)C=CC=CC(=O)OCCC(C)C(O)C(=O)OCC2(CC1O)C4(C)C31CO1 (configuration not stated)	/	/	.	.	.	/	/
CSc1ccc(C(c2c(O)c3ccccc3oc2=O)c2c(C)n(C)n(-c3ccccc3)c2=O)cc1 (configuration not stated)	.	.	.	39.5	.	.	.
O=CNc1ccc(OP(=O)(Oc2ccccc2)Oc2ccccc2)cc1	.	.	.	.	.	.	/
Oc1ccc(C2=CCNCC2)cc1O	.	/	.	.	.	/	/
Cc1cc(/C=C2/C(=O)NC(=O)N(Cc3ccco3)C2=O)c(C)n1-c1ccccc1	.	.	.	32.7	.	.	.
Cn1cccc1/C=C1\C(=O)NC(=O)N(CCC2=CCCCC2)C1=O	/	.	.	.	.	.	/
O=C(c1ccc(CNS(=O)(=O)c2ccc(Br)cc2)cc1)N1CCC2(CC1)OCCO2	.	.	.	.	.	.	/
O=C(COc1ccccc1)Nc1ccc(Cl)cc1C(=O)c1ccccc1	.	.	.	.	.	.	/
Cc1ccccc1N1CCN(C2CCCN(C(=O)Cc3c(C)noc3C)C2)CC1 (configuration not stated)	.	.	.	.	.	.	/
Cn1cccc1/C=C1\C(=O)NC(=O)N(Cc2ccccc2Cl)C1=O	/	.	.	30.5	.	.	.
COC(=O)C1=C(c2c(C)noc2C)C[C@@H]2CC[C@H]1N2C(=O)NCCNC(C)=O	.	/	.	.	.	/	/
CCCCn1c(NS(=O)(=O)c2ccc(C)cc2)c(C(=O)OCC)c2nc3ccccc3nc21	.	.	.	.	40.1	.	/	PAFAH1B3 conf FP=.

High-throughput results: PubChem BioAssay, The Scripps Research Institute Molecular Screening Center
